According to PMC3838623 (Journal of Pharmaceutical Sciences, 2013):
Read-outs that look alike come from different tables or passages of the source.

Experiments:
[1] = system: plasma proteins; conditions: cited from earlier work
[2] = system: plasma proteins (human plasma); test: Reiterated stepwise equilibrium dialysis, plasma protein binding; assay type: in vitro ADME; conditions: two-sided ANOVA
Procedure, shortened: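 Human plasma spiked with test compound (final 10^6, 10^4 or 10^2 pM) was placed in a 1.0 mL dialysis sac inside a buffer chamber pre-coated with compound-containing buffer. Compound was present in both chambers at inner–outer ratios of 100:1 or 50:1. Dialysis ran 4–5 h at 37 ± 2°C with slow rotation, in triplicate, with radioactivity counting. % bound relative to pre-incubation; mean (SD) analysed by two-sided ANOVA for gender and concentration.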

[3] = system: plasma proteins; conditions: liraglutide concentration 10^2 pM, cited from earlier work
[4] = cited from earlier work

| Substance | plasma protein binding [1] | estimated difference in protein binding, 10^2 pM compared with 10^4 pM ([2]; p = 0.581) | estimated difference in protein-bound liraglutide, females vs. males ([2]; p = 0.593) | mean (SD) unbound percentage ([3]; healthy subjects) | mean (SD) unbound percentage ([3]; subjects with mild hepatic impairment) | plasma half-life [4] | liraglutide pharmacokinetics in renal impairment ([4]; subjects with mild-to-severe renal impairment versus healthy subjects) |
| --- | --- | --- | --- | --- | --- | --- | --- |
| exenatide: GLP-1 receptor agonist with shorter duration of action, twice-daily administration | does not demonstrate significant levels of plasma protein binding |  |  |  |  |  |  |
| liraglutide |  | 0.05% | −0.18% | 0.53% (0.46) | 0.59% (0.61) | approximately 13 h | not altered |
